Source: ChEMBL document CHEMBL3526105, “Cytochrome P450-mediated oxidative metabolism of abused synthetic cannabinoids found in K2/Spice: identification of novel cannabinoid receptor ligands” (Drug Metab Dispos, 2012)
pKi: −log10 of the molar value. Calls of active or inactive are those of the source. The rule behind the calls is not given here.

Tests used:
Cytochrome P450 3A4 [1] = target: T1, Cytochrome P450 3A4 (Homo sapiens, UniProt P08684); experiment: Drug metabolism assessed as human recombinant CYP3A4-mediated (1-(4-hydroxypentyl)-1H-indol-3-yl)(naphthalen-1-yl)methanone formation at 10 uM after 90 mins by LC-MS/MS analysis; format: ADME; conditions: recombinant enzyme, 1.5 h
Outline: (§1)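 Recombinant human CYP2E1 or CYP3A4 (2 pmol) incubated with substrate at 10 μM final, dried from ethanol. Buffer 0.1 M KPO4 pH 7.4 with NADPH-regenerating system, which starts the reaction. 90 min at 37°C, triplicate, with no-substrate, no-protein and no-NADPH controls. Stopped with ethanol, centrifuged, and metabolites quantified by LC-MS/MS.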

Liver microsome [2] = experiment: Drug metabolism in human liver microsomes assessed as (5-hydroxy-1-pentyl-1H-indol-3-yl)(naphthalen-1-yl)methanone formation at 10 uM after 20 mins by LC-MS/MS analysis; format: ADME
Outline: (§2)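 Pooled human liver microsomes (75 μg) incubated with 10 μM substrate in 0.1 M KPO4 pH 7.4 with NADPH-regenerating system at 37°C. Reaction stopped with ethanol, centrifuged. Analytes quantified by positive-ESI LC-MS/MS against standards matrix-matched in reaction mixture, with confirmation by SRM-triggered enhanced product ion spectra library matching.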

Liver microsome [3] = experiment: Drug metabolism in human liver microsomes assessed as (6-hydroxy-1-pentyl-1H-indol-3-yl)(naphthalen-1-yl)methanone formation at 10 uM after 20 mins by LC-MS/MS analysis; format: ADME; outline: as §2
[4] = target: Cannabinoid receptor 1 (Mus musculus) (UniProt P47746); experiment: Activation of CB1 receptor in B6SJL mouse brain membrane assessed as [35S]-GTPgammaS binding at 10 uM after 30 mins by liquid scintillation spectrophotometric analysis; format: functional, cell membranes
Outline: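 Mouse brain membrane homogenate (25 μg; whole B6SJL brains, pooled, Dounce-homogenised, spun 40,000g three times). Incubated with […], 0.1 nM [35S]GTPγS in 20 mM HEPES, 10 mM MgCl2, 100 mM NaCl, 20 U/l adenosine deaminase, 0.05% BSA, 30 min at 30°C, triplicate. Nonspecific binding with 10 μM unlabelled GTPγS. Stopped by GF/B filtration; filters counted by scintillation.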

Cytochrome P450 3A4 [5] = target: T1, Cytochrome P450 3A4; experiment: Drug metabolism assessed as human recombinant CYP3A4-mediated 5-(3-(1-naphthoyl)-1H-indol-1-yl)pentanoic acid formation at 10 uM after 90 mins by LC-MS/MS analysis; format: ADME; conditions: recombinant enzyme, 1.5 h; outline: as §1
Cannabinoid receptor 1 = Cannabinoid receptor 1 (Mus musculus, UniProt P47746); experiment: Displacement of [3H]CP-55,940 from CB1 receptor in B6SJL mouse brain membrane after 90 mins by liquid scintillation spectrophotometric analysis; format: cell membranes
Outline: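 B6SJL mouse brain membranes (50 μg) with 0.2 nM [3H]CP-55,940 and competitor at 0.1 nM–10 μM. Buffer 5 mM MgCl2, 50 mM Tris, 0.05% BSA; 90 min at room temperature, triplicate. Nonspecific binding set with 10 μM WIN-55,212-2. Filtered on GF/B, washed with Tris/BSA, counted by scintillation. Specific binding given as % of vehicle.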

[6] = Drug metabolism in human urine assessed as (1-(4-hydroxypentyl)-1H-indol-3-yl)(naphthalen-1-yl)methanone formation by LC-MS/MS analysis; format: ADME, tissue-based
Outline: (§3)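 Urine from suspected users (40 μl) incubated with or without β-glucuronidase (1.6 U/μl final) in 0.1 M sodium acetate pH 5.0, 60 min at 37°C with shaking. Analysed by positive-ESI LC-MS/MS against standards matrix-matched in blank pooled human urine, with confirmation by enhanced product ion spectra.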

Cytochrome P450 2E1 [7] = target: T2, Cytochrome P450 2E1 (Homo sapiens, UniProt P05181); experiment: Drug metabolism assessed as human recombinant CYP2E1-mediated (1-(5-hydroxypentyl)-1H-indol-3-yl)(naphthalen-1-yl)methanone formation at 10 uM after 90 mins by LC-MS/MS analysis; format: ADME; conditions: recombinant enzyme, 1.5 h; outline: as §1
Liver microsome [8] = experiment: Drug metabolism in human liver microsomes assessed as (7-hydroxy-1-pentyl-1H-indol-3-yl)(naphthalen-1-yl)methanone formation at 10 uM after 20 mins by LC-MS/MS analysis; format: ADME; outline: as §2
Cytochrome b5 = Cytochrome b5 (Homo sapiens, UniProt P00167); experiment: Drug metabolism assessed as cytochrome b5 (unknown origin)-mediated (5-hydroxy-1-pentyl-1H-indol-3-yl)(naphthalen-1-yl)methanone formation at 10 uM after 90 mins by LC-MS/MS analysis in presence of oxidoreductase; format: ADME; conditions: 1.5 h
[9] = Drug metabolism in human urine assessed as (1-(5-hydroxypentyl)-1H-indol-3-yl)(naphthalen-1-yl)methanone formation by LC-MS/MS analysis; format: ADME, tissue-based; outline: as §3
[10] = Drug metabolism in human urine assessed as 5-(3-(1-naphthoyl)-1H-indol-1-yl)pentanoic acid formation by LC-MS/MS analysis; format: ADME, tissue-based; outline: as §3
Cytochrome P450 2E1 [11] = target: T2, Cytochrome P450 2E1; experiment: Drug metabolism assessed as human recombinant CYP2E1-mediated 5-(3-(1-naphthoyl)-1H-indol-1-yl)pentanoic acid formation at 10 uM after 90 mins by LC-MS/MS analysis; format: ADME; conditions: recombinant enzyme, 1.5 h; outline: as §1
[12] = target: Cannabinoid receptor 1 (Mus musculus) (UniProt P47746); experiment: Activation of CB1 receptor in B6SJL mouse brain membrane assessed as [35S]-GTPgammaS binding at 10 uM after 30 mins by liquid scintillation spectrophotometric analysis in presence of O-2050; format: functional, cell membranes
Cytochrome P450 3A4 [13] = target: T1, Cytochrome P450 3A4; experiment: Drug metabolism assessed as human recombinant CYP3A4-mediated (1-(5-hydroxypentyl)-1H-indol-3-yl)(naphthalen-1-yl)methanone formation at 10 uM after 90 mins by LC-MS/MS analysis; format: ADME; conditions: recombinant enzyme, 1.5 h; outline: as §1
Cytochrome P450 2E1 [14] = target: T2, Cytochrome P450 2E1; experiment: Drug metabolism assessed as human recombinant CYP2E1-mediated (1-(4-hydroxypentyl)-1H-indol-3-yl)(naphthalen-1-yl)methanone formation at 10 uM after 90 mins by LC-MS/MS analysis; format: ADME; conditions: recombinant enzyme, 1.5 h; outline: as §1
Cytochrome P450 2C9 [15] = target: T3, Cytochrome P450 2C9 (Homo sapiens, UniProt P11712); experiment: Drug metabolism assessed as intrinsic clearance for human recombinant CYP2C9-mediated compound formation per nmol protein treated with AM2201 at 10 uM after 90 mins; format: ADME; conditions: recombinant enzyme, 1.5 h
Cytochrome P450 2C19 [16] = target: T4, Cytochrome P450 2C19 (Homo sapiens, UniProt P33261); experiment: Drug metabolism assessed as intrinsic clearance for human recombinant CYP2C19-mediated compound formation per nmol protein treated with AM2201 at 10 uM after 90 mins; format: ADME; conditions: recombinant enzyme, 1.5 h
Cytochrome P450 2D6 [17] = target: T5, Cytochrome P450 2D6 (Homo sapiens, UniProt P10635); experiment: Drug metabolism assessed as intrinsic clearance for human recombinant CYP2D6-mediated compound formation per nmol protein treated with AM2201 at 10 uM after 90 mins; format: ADME; conditions: recombinant enzyme, 1.5 h
Cytochrome P450 1A2 [18] = target: T6, Cytochrome P450 1A2 (Homo sapiens, UniProt P05177); experiment: Drug metabolism assessed as intrinsic clearance for human recombinant CYP1A2-mediated compound formation per nmol protein treated with AM2201 at 10 uM after 90 mins; format: ADME; conditions: recombinant enzyme, 1.5 h
T6 sequence (P05177 whole entry): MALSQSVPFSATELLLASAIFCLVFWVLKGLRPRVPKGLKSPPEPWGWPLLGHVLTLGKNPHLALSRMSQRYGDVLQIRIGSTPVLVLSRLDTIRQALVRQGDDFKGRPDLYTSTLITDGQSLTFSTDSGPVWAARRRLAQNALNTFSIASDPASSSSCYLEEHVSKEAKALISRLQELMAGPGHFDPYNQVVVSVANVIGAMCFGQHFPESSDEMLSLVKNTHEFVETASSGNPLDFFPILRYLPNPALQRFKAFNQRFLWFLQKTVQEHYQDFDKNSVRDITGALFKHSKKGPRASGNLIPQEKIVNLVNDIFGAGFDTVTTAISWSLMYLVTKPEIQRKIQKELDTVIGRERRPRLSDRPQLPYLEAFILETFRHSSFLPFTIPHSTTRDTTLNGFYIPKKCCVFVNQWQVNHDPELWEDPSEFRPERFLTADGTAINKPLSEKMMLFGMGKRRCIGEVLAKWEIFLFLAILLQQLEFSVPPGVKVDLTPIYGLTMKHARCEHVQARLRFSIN

Liver microsome [19] = experiment: Drug metabolism in human liver microsomes assessed as intrinsic clearance per mg protein treated with AM2201; format: ADME
Liver microsome [20] = experiment: Drug metabolism in human liver microsomes assessed as intrinsic clearance per mg protein treated with JWH-018; format: ADME
Liver microsome [21] = experiment: Drug level in human liver microsomes treated with JWH-018 at 10 uM after 20 mins by LC-MS/MS analysis; format: ADME; outline: as §2
Cytochrome P450 1A2 [22] = target: T6, Cytochrome P450 1A2; experiment: Drug metabolism assessed as intrinsic clearance for human recombinant CYP1A2-mediated compound formation per nmol protein treated with JWH-018 at 10 uM after 90 mins; format: ADME; conditions: recombinant enzyme, 1.5 h
[23] = Drug level in human urine treated with JWH-018 by LC-MS/MS analysis; format: ADME, tissue-based; outline: as §3
Cytochrome P450 2C19 [24] = target: T4, Cytochrome P450 2C19; experiment: Drug metabolism assessed as intrinsic clearance for human recombinant CYP2C19-mediated compound formation per nmol protein treated with JWH-018 at 10 uM after 90 mins; format: ADME; conditions: recombinant enzyme, 1.5 h
Cytochrome P450 2D6 [25] = target: T5, Cytochrome P450 2D6; experiment: Drug metabolism assessed as intrinsic clearance for human recombinant CYP2D6-mediated compound formation per nmol protein treated with JWH-018 at 10 uM after 90 mins; format: ADME; conditions: recombinant enzyme, 1.5 h
Liver microsome [26] = experiment: Drug level in human liver microsomes treated with AM2201 at 10 uM after 20 mins by LC-MS/MS analysis; format: ADME; outline: as §2
Cytochrome P450 2C9 [27] = target: T3, Cytochrome P450 2C9; experiment: Drug metabolism assessed as intrinsic clearance for human recombinant CYP2C9-mediated compound formation per nmol protein treated with JWH-018 at 10 uM after 90 mins; format: ADME; conditions: recombinant enzyme, 1.5 h

T1 sequence (P08684 whole entry): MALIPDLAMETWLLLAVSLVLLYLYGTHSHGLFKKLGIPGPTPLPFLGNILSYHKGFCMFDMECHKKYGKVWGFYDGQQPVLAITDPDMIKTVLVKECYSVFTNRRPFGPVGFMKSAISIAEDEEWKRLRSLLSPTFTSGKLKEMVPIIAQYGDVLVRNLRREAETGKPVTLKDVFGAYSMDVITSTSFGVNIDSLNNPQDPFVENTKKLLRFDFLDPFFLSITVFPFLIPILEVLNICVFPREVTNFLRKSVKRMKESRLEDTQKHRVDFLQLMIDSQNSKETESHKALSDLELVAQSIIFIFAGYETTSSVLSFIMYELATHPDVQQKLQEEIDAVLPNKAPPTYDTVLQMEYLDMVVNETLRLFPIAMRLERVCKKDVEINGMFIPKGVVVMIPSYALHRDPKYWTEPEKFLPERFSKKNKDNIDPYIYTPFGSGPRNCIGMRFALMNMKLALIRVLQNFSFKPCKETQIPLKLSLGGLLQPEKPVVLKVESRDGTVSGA
Cannabinoid receptor 1 (Mus musculus), sequence (P47746 whole entry): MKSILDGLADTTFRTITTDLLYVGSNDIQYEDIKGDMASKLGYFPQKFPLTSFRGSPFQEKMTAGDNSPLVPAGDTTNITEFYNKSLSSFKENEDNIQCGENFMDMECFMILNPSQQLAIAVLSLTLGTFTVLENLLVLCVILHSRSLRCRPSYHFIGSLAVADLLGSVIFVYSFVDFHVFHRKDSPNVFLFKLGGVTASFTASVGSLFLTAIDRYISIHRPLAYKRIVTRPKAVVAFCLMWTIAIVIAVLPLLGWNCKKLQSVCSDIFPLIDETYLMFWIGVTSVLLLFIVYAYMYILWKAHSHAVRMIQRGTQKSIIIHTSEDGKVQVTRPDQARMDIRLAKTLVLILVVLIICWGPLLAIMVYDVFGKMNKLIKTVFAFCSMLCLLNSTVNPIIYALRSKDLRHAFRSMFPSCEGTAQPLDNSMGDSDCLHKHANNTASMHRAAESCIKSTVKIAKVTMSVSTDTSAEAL
T3 sequence (P11712 whole entry): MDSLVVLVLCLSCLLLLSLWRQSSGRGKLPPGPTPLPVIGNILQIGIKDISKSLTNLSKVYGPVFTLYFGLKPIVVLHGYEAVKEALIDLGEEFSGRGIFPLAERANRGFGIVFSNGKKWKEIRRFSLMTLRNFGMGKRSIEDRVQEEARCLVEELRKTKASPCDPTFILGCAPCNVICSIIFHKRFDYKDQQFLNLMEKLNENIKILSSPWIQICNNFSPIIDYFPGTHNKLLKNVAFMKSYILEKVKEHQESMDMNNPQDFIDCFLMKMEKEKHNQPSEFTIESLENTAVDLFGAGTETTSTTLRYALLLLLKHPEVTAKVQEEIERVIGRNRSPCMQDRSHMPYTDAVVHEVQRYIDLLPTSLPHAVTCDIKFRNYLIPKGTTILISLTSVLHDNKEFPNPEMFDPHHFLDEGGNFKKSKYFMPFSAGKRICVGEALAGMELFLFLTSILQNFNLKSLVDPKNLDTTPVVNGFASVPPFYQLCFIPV
T2 sequence (P05181 whole entry): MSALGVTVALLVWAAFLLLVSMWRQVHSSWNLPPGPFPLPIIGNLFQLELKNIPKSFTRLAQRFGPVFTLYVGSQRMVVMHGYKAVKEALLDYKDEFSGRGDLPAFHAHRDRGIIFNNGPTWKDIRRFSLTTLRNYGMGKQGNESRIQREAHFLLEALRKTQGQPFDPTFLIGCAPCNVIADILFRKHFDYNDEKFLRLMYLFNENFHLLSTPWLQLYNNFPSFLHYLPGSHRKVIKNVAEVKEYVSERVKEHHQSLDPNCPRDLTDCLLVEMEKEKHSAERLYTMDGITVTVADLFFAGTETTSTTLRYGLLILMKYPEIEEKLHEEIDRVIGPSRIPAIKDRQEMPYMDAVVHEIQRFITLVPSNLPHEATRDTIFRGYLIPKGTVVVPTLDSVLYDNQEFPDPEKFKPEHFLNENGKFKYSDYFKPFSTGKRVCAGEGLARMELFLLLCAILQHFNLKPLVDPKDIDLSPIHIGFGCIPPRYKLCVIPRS
T5 sequence (P10635 whole entry): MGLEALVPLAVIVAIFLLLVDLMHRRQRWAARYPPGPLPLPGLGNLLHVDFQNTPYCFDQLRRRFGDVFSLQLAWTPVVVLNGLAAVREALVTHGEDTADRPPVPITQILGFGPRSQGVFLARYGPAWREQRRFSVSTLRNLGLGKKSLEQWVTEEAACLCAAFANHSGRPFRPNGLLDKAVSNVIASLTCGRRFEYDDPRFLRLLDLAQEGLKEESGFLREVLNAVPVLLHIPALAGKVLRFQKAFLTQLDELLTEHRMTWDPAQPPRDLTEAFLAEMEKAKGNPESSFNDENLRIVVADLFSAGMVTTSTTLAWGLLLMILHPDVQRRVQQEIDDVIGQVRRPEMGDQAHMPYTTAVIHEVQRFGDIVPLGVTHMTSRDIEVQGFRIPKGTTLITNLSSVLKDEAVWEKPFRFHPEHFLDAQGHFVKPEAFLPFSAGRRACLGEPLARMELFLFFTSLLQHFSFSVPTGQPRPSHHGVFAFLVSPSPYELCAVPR
T4 sequence (P33261 whole entry): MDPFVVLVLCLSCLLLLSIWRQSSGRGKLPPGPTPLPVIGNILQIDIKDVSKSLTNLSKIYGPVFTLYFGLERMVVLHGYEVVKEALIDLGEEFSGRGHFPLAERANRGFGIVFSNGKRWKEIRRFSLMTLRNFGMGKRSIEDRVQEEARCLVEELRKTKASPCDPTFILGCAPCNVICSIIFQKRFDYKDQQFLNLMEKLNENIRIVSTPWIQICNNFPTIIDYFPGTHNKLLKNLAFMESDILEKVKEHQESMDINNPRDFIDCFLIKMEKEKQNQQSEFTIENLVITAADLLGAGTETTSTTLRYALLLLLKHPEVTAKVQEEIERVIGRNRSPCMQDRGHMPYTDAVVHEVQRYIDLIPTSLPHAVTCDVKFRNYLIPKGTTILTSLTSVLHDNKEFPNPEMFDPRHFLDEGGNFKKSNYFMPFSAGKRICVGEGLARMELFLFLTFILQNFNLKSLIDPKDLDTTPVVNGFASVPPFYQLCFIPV
Cannabinoid receptor 1, sequence (P47746 whole entry): as the sequence (P47746 whole entry) above
Cytochrome b5, sequence (P00167 whole entry): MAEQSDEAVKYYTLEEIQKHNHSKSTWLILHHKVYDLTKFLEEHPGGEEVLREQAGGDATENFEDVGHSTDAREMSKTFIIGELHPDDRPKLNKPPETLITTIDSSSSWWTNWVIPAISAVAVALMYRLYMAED

CCCCCn1cc(C(=O)c2cccc3ccccc23)c2ccccc21
Drug metabolism (Cytochrome P450 3A4 [1]): metabolite_not_detected | Drug metabolism (Liver microsome [2]): metabolite_detected | Drug metabolism (Liver microsome [3]): metabolite_detected | Activity [4]: Active | Drug metabolism (Cytochrome P450 3A4 [5]): metabolite_not_detected | pKi (Cannabinoid receptor 1): 8.89 | Drug metabolism [6]: metabolite_detected | Drug metabolism (Cytochrome P450 2E1 [7]): metabolite_not_detected | Drug metabolism (Liver microsome [8]): metabolite_detected | Drug metabolism (Cytochrome b5): metabolite_detected | Drug metabolism [9]: metabolite_detected | Drug metabolism [10]: metabolite_detected | Drug metabolism (Cytochrome P450 2E1 [11]): metabolite_not_detected | Activity [12]: inactive | Drug metabolism (Cytochrome P450 3A4 [13]): metabolite_not_detected | Drug metabolism (Cytochrome P450 2E1 [14]): metabolite_not_detected

O=C(c1cccc2ccccc12)c1cn(CCCC(O)CF)c2ccccc12 (configuration not stated)
CL (Cytochrome P450 2C9 [15]): 63 µL/min | Activity [4]: Active | CL (Cytochrome P450 2C19 [16]): 32 µL/min | CL (Cytochrome P450 2D6 [17]): 3.7 µL/min | CL (Cytochrome P450 1A2 [18]): 19 µL/min | CLH (Liver microsome [19]): 0.124 µL/min/g

CCCCCc1cc(O)c2c(c1)OC(C)(C)[C@@H]1CCC(C)=C[C@@H]21
Activity [4]: Active | Activity [12]: inactive

CCCCCn1cc(C(=O)c2cccc3ccccc23)c2cccc(O)c21
CLH (Liver microsome [20]): 0 µL/min/mg | Drug metabolism (Liver microsome [21]): metabolite_detected | CLH (Liver microsome [19]): 0 µL/min/g

O=C(c1cccc2ccccc12)c1cn(CCCCCO)c2ccccc12
CL (Cytochrome P450 1A2 [22]): 157 µL/min | Drug metabolism [23]: metabolite_detected | CL (Cytochrome P450 2C9 [15]): 63 µL/min | Activity [4]: Active | CLH (Liver microsome [20]): 0.5 µL/min/mg | CL (Cytochrome P450 2C19 [16]): 32 µL/min | pKi (Cannabinoid receptor 1): 7.46 | CL (Cytochrome P450 2C19 [24]): 6.5 µL/min | CL (Cytochrome P450 2D6 [25]): 9.3 µL/min | CL (Cytochrome P450 2D6 [17]): 3.7 µL/min | CL (Cytochrome P450 1A2 [18]): 19 µL/min | Drug metabolism (Liver microsome [26]): 8.53 ng/mL | CLH (Liver microsome [19]): 0.483 µL/min/g | Activity [12]: inactive | CL (Cytochrome P450 2C9 [27]): 1035 µL/min
